Data as given in ChEMBL document CHEMBL1142896, “The synthesis of amphipathic prodrugs of 1,2-diol drugs with saccharide conjugates by high regioselective enzymatic protocol” (Bioorg Med Chem, 2007).

Key:
[1] = Partition coefficient, log P of the compound; format: physicochemical; conditions: octanol/water
Method in brief: (§1)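 Shake-flask partitioning between n-octanol and phosphate buffer pH 7.4; phases mixed 15 min, centrifuged at 1 · 10⁴ rpm for 5 min, separated. Each layer diluted tenfold and analysed by HPLC (UV detection 228–232 nm, methanol/water 80:20 eluent). D7.4 calculated from the layer concentrations; triplicate, mean reported.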

[2] = Distribution coefficient, log D at pH 7.4; format: physicochemical; conditions: octanol/water; method in brief: as §1
[3] = Half life of hydrolysis in phosphate buffer at pH 7.4; format: ADME
Method in brief: (§2)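 Non-enzymatic chemical hydrolysis at 37 °C in 0.2 M hydrochloric acid buffer pH 1.2 (simulated gastric fluid) or 0.2 M phosphate buffer pH 7.4. 25 mM dioxane stock diluted 1:10 into thermostated buffer. Remaining ester followed by HPLC. Pseudo-first-order k_obsd fitted, and t1/2 derived from it.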

[4] = Half life of hydrolysis in hydrochloric acid buffer at pH 1.2; format: ADME; method in brief: as §2

Structure (SMILES) | LogP [1] | Log D [2] | half-life [3] | half-life [4]
NC(=O)OCC(O)COc1ccc(Cl)cc1 (stereo unspecified) [CHLORPHENESIN CARBAMATE] | 1.44 | 1.44 |  | 
Cc1ccccc1OCC(O)CO (stereo unspecified) [MEPHENESIN] | 1.09 | 1.09 | 19.9 h | 8.75 h
